In brackets after ≈: the same amount, converted by molar mass. Activity calls are given as the source filed them. The calls are words filed in the database; no cut-off is given here.
Assays:
Candida albicans = assay: Antifungal activity against Candida albicans by MTT assay; format: functional, organism-based
Outline: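 Tested against Candida albicans strain ATCC 90028 with a modified colorimetric method that uses tetrazolium salt (MTT) reduction as the read-out.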

KB = assay: Cytotoxicity against human KB cells by MTT assay; format: functional, cell-based
BC1 = assay: (§1) Cytotoxicity against human BC1 cells by MTT assay; format: functional, cell-based
[1] = system: Mycobacterium tuberculosis; assay: Antimicrobial activity against Mycobacterium tuberculosis H37Ra by Microplate Alamar blue assay; format: functional
Outline: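 Whole-cell growth inhibition of M. tuberculosis H37Ra read by Microplate Alamar Blue Assay; value reported as minimum inhibitory concentration; isoniazid and kanamycin sulfate as reference drugs.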

Plasmodium falciparum = assay: Antimalarial activity after 42 hrs against Plasmodium falciparum K1; settings: K1, 42 h
[2] = as §1; format: functional, cell-based

SMILES | Activity (Candida albicans) | Activity (KB) | Activity (BC1) | MIC [1] [µg/mL] | Activity [1] | also measured
C[C@@]1([C@@H]2CCC(=O)O2)Oc2cc(CO)cc(O)c2C(=O)[C@H]1O [LACHNONE D] | inactive | inactive | inactive | 200 (≈ 649 µM) | – | –
NC[C@H]1O[C@H](O[C@H]2[C@H](O)[C@@H](O[C@H]3O[C@H](CO)[C@@H](O)[C@H](N)[C@H]3O)[C@H](N)C[C@@H]2N)[C@H](O)[C@@H](O)[C@@H]1O.O=S(=O)(O)O [KANAMYCIN SULFATE] | – | – | – | 2.5 | – | –
NNC(=O)c1ccncc1 [ISONIAZID] | – | – | – | 0.05 (≈ 0.365 µM) | – | –
C[C@H]1[C@@H](O)O[C@@H]2O[C@@]3(C)CC[C@H]4[C@H](C)CC[C@@H]1[C@@]24OO3 [ARTENIMOL] | – | – | – | – | – | IC50 (Plasmodium falciparum): 3.7 nM
CC(=O)C[C@]1(O)C(=O)c2c(O)cc(CO)cc2O[C@@]1(C)[C@@H]1CCC(=O)O1 | inactive | inactive | inactive | – | inactive | –
Cc1cc(O)c2c(=O)c(O)c(C)oc2c1 | inactive | inactive | inactive | – | inactive | –
Cc1oc2cc(CO)cc(O)c2c(=O)c1O [LACHNONE B] | inactive | inactive | inactive | 200 (≈ 900 µM) | – | –
C[C@]1([C@@H]2CCC(=O)O2)CC(=O)c2c(O)cc(CO)cc2O1 | inactive | inactive | inactive | – | inactive | –
Cc1c2ccncc2c(C)c2c1[nH]c1ccccc12 [ELLIPTECINE] | – | – | – | – | – | IC50 (KB): 0.24 µg/mL (≈ 0.974 µM); IC50 [2]: 0.22 µg/mL (≈ 0.893 µM)

— ChEMBL document CHEMBL1157979, “Chromone derivatives from the filamentous fungus Lachnum sp. BCC 2424” (J Nat Prod, 2006)
